Laboratory results: ChEMBL document CHEMBL2034823, “Synthesis and antiviral activity of certain second generation methylenecyclopropane nucleosides” (Bioorg Med Chem, 2012)

Columns and labels:
[1] = Cytotoxicity against human HSB2 cells after 7 days by Cell-Titer Glo assay; type: cell-based, CCRF-HSB-2
In short: (§1)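 Uninfected Akata, BCBL1, HSB-2 or MOLT-3 cells incubated with compound for seven days under the matching antiviral-assay conditions. CellTiter-Glo added and luminescence read. CC50 is the concentration reducing cell number by 50%.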

[2] = tested on: Human alphaherpesvirus 1; assay: Antiviral activity against HSV-1 infected in human HFF cells assessed as reduction in cytopathic effect after 3 days by crystal violet staining; type: functional, organism-based; conditions: Human alphaherpesvirus 1, HFF, 72 h
In short: (§2)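 Compound diluted over HFF monolayers, then HSV-1 (E-377) or HSV-2 (MS) added at MOI about 0.01 PFU/cell. Held 3 days in humidified 5% CO2. Stained 4 h with 0.1% crystal violet in formalin, rinsed, dried 24 h, and absorbance read at 595 nm. EC50 is 50% CPE reduction. Duplicate wells.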

[3] = Cytotoxicity against human HFF cells after 3 to 8 days by crystal voilet staining; type: cell-based
In short: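 Uninfected HFF cells exposed to the same concentrations as in the CPE assays (3 days for HSV, 7 for VZV, […]). Stained with crystal violet. CC50 is the concentration reducing cell number by 50%. Duplicate wells.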

[4] = Cytotoxicity against human MOLT3 cells after 7 days by Cell-Titer Glo assay; type: cell-based, MOLT-3; in short: as §1
[5] = Cytotoxicity against human Akata cells after 7 days by Cell-Titer Glo assay; type: cell-based; in short: as §1
[6] = Antiviral activity against HHV-6B infected in human Molt3 cells assessed as reduction in viral DNA after 7 days by hybridization assay; type: functional, cell-based, Human herpesvirus 6B; conditions: Human betaherpesvirus 6B, MOLT-3, 168 h
In short: (§3)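 Compound serially diluted in medium. Uninfected HSB-2 cells were infected with HHV-6A (GS)-infected HSB-2 cells, and Molt-3 cells with HHV-6B (Z29)-infected Molt-3 cells. Incubation 7 days at 37 °C. Lysis in 4.5 M NaCl/1.2 M NaOH, then transfer to nylon membrane. Viral DNA quantified by digoxigenin-probe hybridization and EC50 calculated. Duplicate wells.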

[7] = tested on: Human gammaherpesvirus 8; assay: Antiviral activity against HHV-8 infected in human BCBL1 cells assessed as reduction in viral DNA after 7 days by qPCR analysis; type: functional, organism-based; conditions: Human gammaherpesvirus 8, BCBL1, 168 h
In short: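 BCBL1 cells kept in RPMI 1640 with 10% FBS, penicillin, gentamycin and L-glutamine. Lytic infection induced with phorbol 12-myristate 13-acetate, then cells added to triplicate compound dilutions. Incubation 7 days at 37 °C in humidified CO2. EC50 is the concentration halving viral DNA accumulation.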

[8] = Antiviral activity against HHV-6A infected in human HSB2 cells assessed as reduction in viral DNA after 7 days by hybridization assay; type: functional, cell-based, Human herpesvirus 6A; conditions: Human betaherpesvirus 6A, HSB2, 168 h; in short: as §3
[9] = Cytotoxicity against human BCBL1 cells after 7 days by Cell-Titer Glo assay; type: cell-based; in short: as §1
[10] = tested on: Human alphaherpesvirus 3; assay: Antiviral activity against VZV infected in human HFF cells assessed as reduction in cytopathic effect after 7 days by crystal violet staining; type: functional, organism-based; conditions: Human alphaherpesvirus 3, HFF, 168 h
[11] = tested on: Human alphaherpesvirus 2; assay: Antiviral activity against HSV-2 infected in human HFF cells assessed as reduction in cytopathic effect after 3 days by crystal violet staining; type: functional, organism-based; conditions: Human alphaherpesvirus 2, HFF, 72 h; in short: as §2
[12] = tested on: Human betaherpesvirus 5; assay: Antiviral activity against HCMV infected in human HFF cells assessed as reduction in cytopathic effect after 8 days by plaque reduction assay; type: functional, organism-based; conditions: Human betaherpesvirus 5, HFF, 192 h
In short: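 HFF monolayers seeded 2 days ahead and infected with AD169 at about 30 plaques per well, with 1 h adsorption. Compound was then added in MEM with 2% FBS, L-glutamine, penicillin, gentamycin and pooled human gamma globulin. After 8 days, neutral red stain and plaque counts by stereomicroscope. EC50 interpolated. Duplicate wells.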

[13] = tested on: Human gammaherpesvirus 4; assay: Antiviral activity against EBV Akata infected in human Akata cells assessed as reduction in viral DNA after 72 hrs by hybridization assay; type: functional, organism-based; conditions: human gammaherpesvirus 4, Akata
In short: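 Akata cells kept in RPMI 1640 with 10% FBS, L-glutamine, penicillin and gentamicin. Latent infection was switched to productive by adding goat anti-human IgG, and cells were seeded into compound dilutions made in growth medium. After 72 h the DNA was denatured and blotted onto nylon membrane. Viral DNA was measured with a digoxigenin-labeled probe plus anti-hapten antibody. EC50 is the concentration halving viral DNA. Duplicate wells.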

SMILES | IC50 [2] [µM] | IC50 [6] [µM] | IC50 [7] [µM] | IC50 [8] [µM] | IC50 [10] [µM] | IC50 [11] [µM] | IC50 [12] [µM] | IC50 [13] [µM] | CC50 at 168 h [1] [µM] | CC50 [3] [µM] | CC50 at 168 h [4] [µM] | CC50 at 168 h [5] [µM] | CC50 at 168 h [9] [µM]
Nc1nc(N)c2nc[nH]c2n1 [2,6-DIAMINOPURINE] | > 300 | 16 | 30 | > 20 | > 300 | > 300 | > 300 | 11 | > 20 | > 300 | > 20 | > 20 | 67
CCCCOc1nc(N)nc2c1ncn2/C=C1/CC1(CO)CO | > 300 | 3.2 | > 20 | > 20 | > 100 | > 300 | 1.6 | 1.6 | > 20 | > 300 | > 20 | > 20 | > 20
Nc1nc2c(ncn2/C=C2/CC2(CO)CO)c(=O)[nH]1 [FILOCICLOVIR] | > 100 | 8 | 3 | 1.3 | > 100 | > 100 | 1.4 | 45 | > 20 | > 300 | > 20 | > 20 | > 20
CC(C)Sc1nc(N)nc2c1ncn2/C=C1/CC1(CO)CO | > 300 | 7.5 | > 20 | 70 | > 60 | > 300 | 4 | 3.1 | 94 | > 300 | > 20 | > 20 | > 20
CCCSc1nc(N)nc2c1ncn2/C=C1/CC1(CO)CO | > 300 | 14.3 | > 20 | 63 | > 300 | > 300 | 42 | > 20 | 98 | > 300 | > 20 | > 20 | > 20
COc1nc(N)nc2nc[nH]c12 | > 300 | > 20 | 13 | > 20 | 7.4 | > 300 | 2.8 | 1 | > 20 | 171 | > 20 | > 20 | 51
CNc1nc(N)nc2c1ncn2/C=C1/CC1(CO)CO | > 300 | > 20 | 62 | > 20 | > 300 | > 300 | > 300 | > 24 | > 20 | 265 | > 20 | > 24 | 67
Nc1nc(NCc2ccccc2)c2ncn(/C=C3/CC3(CO)CO)c2n1 | > 300 | > 20 | – | > 20 | > 60 | > 300 | > 60 | > 24 | > 20 | > 300 | > 20 | > 24 | 19.9
Nc1nc2c(ncn2COCCO)c(=O)[nH]1 [ACYCLOVIR] | 2.9 | – | – | – | – | 2.8 | – | – | – | > 300 | – | – | –
Nc1nc(N2CCCC2)c2ncn(/C=C3/CC3(CO)CO)c2n1 | > 300 | – | > 20 | > 20 | > 300 | > 300 | > 300 | > 24 | > 20 | > 300 | – | > 24 | > 20
CCCCCCOc1nc(N)nc2c1ncn2/C=C1/CC1(CO)CO | > 300 | 9.5 | > 20 | > 20 | – | > 300 | 3.9 | 7.3 | > 20 | > 200 | > 20 | > 20 | > 20
CN(C)c1nc(N)nc2c1ncn2/C=C1/CC1(CO)CO | > 300 | – | > 20 | > 20 | 180 | > 300 | > 300 | > 24 | > 20 | > 300 | – | > 24 | > 20

Continued, in another order:

IC50 [2] [µM] | IC50 [6] [µM] | IC50 [7] [µM] | IC50 [8] [µM] | IC50 [10] [µM] | IC50 [11] [µM] | IC50 [12] [µM] | IC50 [13] [µM] | SMILES | CC50 at 168 h [1] [µM] | CC50 [3] [µM] | CC50 at 168 h [4] [µM] | CC50 at 168 h [5] [µM] | CC50 at 168 h [9] [µM]
> 300 | > 20 | > 20 | 88 | > 60 | > 300 | > 50 | 3.1 | Nc1nc(SCc2ccccc2)c2ncn(/C=C3/CC3(CO)CO)c2n1 | > 100 | > 300 | > 20 | > 20 | > 20
> 60 | > 20 | 63 | > 20 | > 60 | > 60 | > 60 | > 20 | Nc1nc(NC2CCCC2)c2ncn(/C=C3/CC3(CO)CO)c2n1 | > 20 | > 300 | > 20 | > 20 | 71.7
> 300 | – | > 20 | > 20 | > 50 | > 300 | 31 | 2.3 | CC(C)CSc1nc(N)nc2c1ncn2/C=C1/CC1(CO)CO | 60 | > 300 | – | > 20 | > 20
– | – | – | – | – | – | 2.1 | – | Nc1nc2c(ncn2COC(CO)CO)c(=O)[nH]1 [GANCICLOVIR] | – | > 300 | – | – | –
> 300 | 11.6 | > 20 | > 100 | > 60 | > 300 | > 50 | 11.4 | CSc1nc(N)nc2c1ncn2/C=C1/CC1(CO)CO | > 100 | > 300 | > 20 | > 20 | > 20
> 300 | – | > 20 | > 20 | > 300 | > 300 | 160 | > 24 | CC(C)Nc1nc(N)nc2c1ncn2/C=C1/CC1(CO)CO | > 20 | > 300 | – | > 24 | > 20
> 300 | – | > 20 | > 20 | > 300 | > 300 | > 300 | > 24 | Nc1nc(N2CCOCC2)c2ncn(/C=C3/CC3(CO)CO)c2n1 | > 20 | > 300 | – | > 24 | > 20
> 300 | – | > 20 | > 20 | > 300 | > 300 | > 300 | > 24 | CCCNc1nc(N)nc2c1ncn2/C=C1/CC1(CO)CO | > 20 | > 300 | – | > 24 | > 20
> 300 | – | > 20 | > 20 | > 300 | > 300 | > 300 | > 24 | CC(C)CNc1nc(N)nc2c1ncn2/C=C1/CC1(CO)CO | > 20 | > 300 | – | > 24 | > 20
> 300 | – | > 20 | > 20 | > 300 | > 300 | > 300 | > 24 | Nc1nc(NC2CCCCC2)c2ncn(/C=C3/CC3(CO)CO)c2n1 | > 20 | > 300 | – | > 24 | > 20
